These results are taken from ChEMBL document CHEMBL4024790 (J Med Chem, 2018).

Activity calls are given as the source filed them. The calls are words filed in the database; no cut-off is given here.

The species named for one data set is Canis familiaris. The experiment in a line: Toxicity in dog assessed as effect on CNS up to 1 month by microscopic method. Also noted: species or system Canis lupus familiaris. To be noted: in vivo.
The species entered for data set [1] is Rattus norvegicus. The experiment in a line: Toxicity in rat assessed as effect on vasculature up to 1 month by microscopic method. The settings on record: in vivo.
In data set [2] the target is T1, cGMP-dependent 3',5'-cyclic phosphodiesterase (Rattus norvegicus, UniProt Q01062).
T1 sequence (Q01062 whole entry): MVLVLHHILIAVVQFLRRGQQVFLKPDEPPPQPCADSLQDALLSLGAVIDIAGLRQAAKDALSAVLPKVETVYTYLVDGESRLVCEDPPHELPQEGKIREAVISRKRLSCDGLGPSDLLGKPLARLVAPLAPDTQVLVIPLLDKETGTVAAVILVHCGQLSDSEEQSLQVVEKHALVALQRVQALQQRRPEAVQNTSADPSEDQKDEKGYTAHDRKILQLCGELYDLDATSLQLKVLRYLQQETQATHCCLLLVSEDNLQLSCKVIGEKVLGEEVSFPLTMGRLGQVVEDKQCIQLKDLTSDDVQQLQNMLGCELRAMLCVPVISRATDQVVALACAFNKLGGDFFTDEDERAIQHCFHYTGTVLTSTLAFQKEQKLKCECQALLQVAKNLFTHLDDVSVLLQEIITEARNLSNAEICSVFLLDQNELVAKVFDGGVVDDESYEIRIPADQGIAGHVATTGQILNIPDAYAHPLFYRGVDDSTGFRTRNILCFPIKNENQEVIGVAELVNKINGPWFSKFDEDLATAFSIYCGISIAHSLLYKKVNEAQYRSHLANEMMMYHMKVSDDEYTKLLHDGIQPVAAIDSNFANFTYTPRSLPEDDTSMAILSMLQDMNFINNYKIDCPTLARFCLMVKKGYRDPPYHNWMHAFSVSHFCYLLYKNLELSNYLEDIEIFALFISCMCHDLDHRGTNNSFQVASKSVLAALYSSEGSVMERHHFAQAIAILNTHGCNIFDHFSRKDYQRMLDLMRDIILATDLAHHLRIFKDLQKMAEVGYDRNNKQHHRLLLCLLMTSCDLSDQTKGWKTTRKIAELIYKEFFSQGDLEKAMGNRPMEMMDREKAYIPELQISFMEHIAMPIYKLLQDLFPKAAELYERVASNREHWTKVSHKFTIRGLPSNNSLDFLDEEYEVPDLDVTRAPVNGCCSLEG
Kind of data set: Displacement of radiolabeled 4-(azetidin-1-yl)-3-[5-[4-(trifluoromethyl)phenyl]-1H-pyrazol-4-yl]-1-(tritritiomethyl)pyrazolo[3,4-d]pyrimidine from PDE2A in rat striatal membranes after 30 mins by liquid scintillation counting method. In kind it is cell membranes, Striatum, Membrane.

The subject of data set [3] is Rattus norvegicus. The experiment in a line: Reversal of ketamine-induced working memory deficit in Long Evans rat at 1 mg/kg, sc by radial arm maze assay. Type of data set: functional, organism-based. The gist of the method:
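Rats trained in a radial arm maze working-memory task, with deficit induced by ketamine. Compound dosed sc; errors compared with vehicle + ketamine. N = 20–23 per group, Hochberg test. Cbu at the tested doses estimated from satellite pharmacokinetic animals.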

In another data set the test system is Mus musculus. The experiment in a line: In vivo effect on phosphorylated CREB level in CD-1 mouse brain cortex by immunoassay. Type of data set: functional, organism-based.
Data set [4] deals with T2, Cytochrome P450 3A (Homo sapiens, UniProt P08684+P20815+Q9HB55+P24462). The experiment in a line: Inhibition of recombinant human CYP3A. Type of data set: ADME. The settings on record: recombinant enzyme.
For data set [5], the target named is T2, Cytochrome P450 3A. The experiment in a line: Time-dependant inhibition of recombinant human CYP3A. Type of data set: ADME. To be noted: recombinant enzyme.
Data set [6] can be described thus: Plasma clearance in Wistar Han rat at 1 mg/kg, iv by LC-MS/MS analysis. In kind it is ADME, organism-based. An outline of the steps: (§1)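 Single iv dose to male Wistar-Han rats (1 mg/kg) or dogs (0.3 mg/kg), given as a solution in 20% (w/v) SBECD with HCl. Dose volume 1 mL/kg in rats and 0.4 mL/kg in dogs. Blood taken by carotid artery cannula from 2 min to 24 h into K2EDTA (rat) or K3EDTA (dog) tubes. Plasma analysed by LC-MS/MS with positive electrospray after acetonitrile precipitation with internal standard.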

A short description of data set [7]: Terminal half life in Wistar Han rat at 1 mg/kg, iv by LC-MS/MS analysis. Type of data set: ADME, organism-based. The settings on record: in vivo, read-out: beta t1/2 (converted). The gist of the method: as §1
Data set [8] is described as follows: Terminal half life in beagle dog at 5 mg/kg, po administered via gavage by LC-MS/MS analysis. In kind it is ADME, organism-based, Canis lupus familiaris. The settings on record: in vivo, read-out: beta t1/2 (converted).
The nature of data set [9]: Oral bioavailability in beagle dog at 5 mg/kg administered via gavage by LC-MS/MS analysis. To be noted: in vivo. In kind it is ADME, organism-based, Canis lupus familiaris.

Consider `Cc1nc(-c2cnn(C)c2-c2ccc(C(F)(F)F)cn2)c2c(N3CCC3)ncnn12` [PF-05180999], for which the Activity result in the data set filed under Canis familiaris was “Toxic”; in the data set filed under Rattus norvegicus [1], “Non-Toxic”. Besides, the affinity in data set [2] corresponds to a Ki of 4.2 nM. The result in the data set on Rattus norvegicus [3] and in the data set on Mus musculus was inactive. On Cytochrome P450 3A [4], the “inhibition (INH)” value is “Not Active”. Moreover, the TDI entry at Cytochrome P450 3A [5] is “Not Active”. Further, the clearance in data set [6] was 122 mL/min/kg. For the same compound, the half-life in [7] is 1.1 h; in data set [8] it was 4.1 h. The compound further gave a bioavailability in data set [9] of 57%.
